{"source": "paper PMC7580710", "about": "(Pharmacology Research & Perspectives, 2020)", "key": {"[1]": {"settings": "cited from earlier work"}, "[2]": {"settings": "3 hours, or 1, 2, 3, and 7 days after injection; cited from earlier work"}, "[3]": {"experiment": "Plasma pharmacokinetics after intravenous", "type": "in vivo, Sprague Dawley rats", "settings": "rat, 2.5 mg i.v., plasma sampled for 3 days", "procedure,_shortened": "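Adult male Sprague Dawley rats (350-400 g) under isoflurane (5% induction, 1%-3% maintenance) got one internal jugular injection. Blood was taken by terminal cardiac puncture from 0 to 72 h (N = 3 per time) and plasma separated cold. Levels were measured in duplicate by LC-MS/MS after protein precipitation with analog internal standard (curve 1.0-500 ng/mL). Data were fitted with a three-compartment naïve-pooled model, extended least-squares, variance-weighted.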"}, "[4]": {"experiment": "Urinary excretion", "type": "in vivo, Sprague Dawley rats", "settings": "rat, i.v., urine from bladder"}}, "note": "Peptide text beside a SMILES is read from it. * marks the point of attachment. Lauroyl = CCCCCCCCCCCC(=O)*", "data": [{"compound": "CCCCCCCCCCCC(=O)NCCCC[C@H](NC(=O)[C@@H](NC(=O)[C@@H](NC(=O)[C@H](C)NC(=O)[C@H](C)NC(=O)[C@H](CCCCN)NC(=O)[C@H](CCCCN)NC(=O)[C@H](CS)NC(=O)[C@H](CCCCN)NC(=O)[C@@H]1CCCN1C(=O)[C@H](CC(C)C)NC(=O)[C@@H](NC(=O)[C@H](Cc1c[nH]c2ccccc12)NC(=O)[C@H](CC(C)C)NC(=O)[C@@H](N)CCCCN)C(C)C)C(C)C)C(C)C)C(N)=O", "note": "[collagen‐targeted PA] (H-KLWVLPKCKKAAVVK(Lauroyl)-NH2)", "values": [{"measurement": "CAC for this fiber", "setting": "[1]", "value": "below 1 µM"}, {"measurement": "critical aggregation concentration (CAC)", "setting": "[1]; collagen-targeted PA with Alexa Fluor 546, nanofibers at neutral pH", "value": "< 300", "unit": "nM"}, {"measurement": "liver function profiles, coagulation panel, or chemistry panel", "setting": "[2]", "value": "no change"}, {"measurement": "observed terminal half-life (not to be interpreted as elimination half-life)", "setting": "[3]", "value": 42.6, "unit": "h"}, {"measurement": "presence of the target peptide in urine by LC-MS/MS", "setting": "[4]", "value": "did not show the presence of the target peptide"}]}]}
